Test results taken from ChEMBL document CHEMBL3745620, “Design and Synthesis of DiselenoBisBenzamides (DISeBAs) as Nucleocapsid Protein 7 (NCp7) Inhibitors with anti-HIV Activity” (J Med Chem, 2015).
Calls of active or inactive are those of the source. The rule behind the calls is not given here.

Key:
[1] = system: Human immunodeficiency virus 1; test: Antiviral activity against HIV1 3B infected in human MT4 cells assessed as protection against virus-induced cytopathic effect after 5 days by MTT assay; assay type: functional, organism-based; settings: Human immunodeficiency virus 1, 3B, MT4, 120 h
Summary of the method: (§1)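 MT-4 cells in RPMI 1640 with 10% heat-inactivated FCS, resuspended at 6 x 10^5 cells/ml. Compounds added at start in serial 5-fold dilutions, triplicate wells, to mock- and virus-infected cells (100-300 CCID50 per well). After 5 days, viability by MTT reduction (OD540). […] Mean ± SD, at least two experiments.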

[2] = system: Human immunodeficiency virus 2; test: Antiviral activity against HIV2 ROD infected in human MT4 cells assessed as protection against virus-induced cytopathic effect after 5 days by MTT assay; assay type: functional, organism-based; settings: Human immunodeficiency virus 2, ISOLATE ROD, MT4, 120 h; summary of the method: as §1
[3] = Cytotoxicity against human MT4 cells assessed as cell viability after 5 days by MTT assay; assay type: cell-based
Summary of the method: (§2)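 Compounds added at start in serial 5-fold dilutions, triplicate wells, to mock- and virus-infected cells (100-300 CCID50 per well). After 5 days, viability by MTT reduction (OD540). Mean ± SD, at least two experiments.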

[4] = Selectivity index, ratio of CC50 for human MT4 cells to EC50 for HIV1 3B; assay type: toxicity, cell-based; settings: read-out: Ratio CC50/EC50; summary of the method: as §2
[5] = Selectivity index, ratio of CC50 for human MT4 cells to EC50 for HIV-2 ROD; assay type: toxicity, cell-based; settings: read-out: Ratio CC50/EC50; summary of the method: as §2
[6] = system: Human immunodeficiency virus 1; test: Antiviral activity against HIV1 3B infected in human MT4 cells assessed as inhibition of viral replication by measuring p24 Ag production at 2 ug/ml measured at 31 hrs post infection by ELISA; assay type: functional, organism-based
Summary of the method: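 MT-4 cells infected with HIV-1 IIIB at m.o.i. 0.5, 1 h adsorption, then seeded at 45,000 cells/well at 37°C. Compound added at times from 0 to 25 h post-infection. Read-out was p24 in supernatant by ELISA at 31 h post-infection.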

HuT78 = test: Inhibition of NCp7 of HIV1 3B persistently infected in HUT78 cells assessed as accumulation of unprocessed Gag polyprotein after 43 hrs by Western blot analysis; assay type: cell-based; settings: Human immunodeficiency virus 1
Summary of the method: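 Washed HuT-78(IIIB) cells (2x10^5 in 1 ml) treated with compound for 43 h at 37°C. Virions pelleted from clarified supernatant (36,670 g, 2 h, 4°C), lysed, run on SDS-PAGE and transferred to PVDF. Blot probed with mouse anti-p24 (1:5000), then HRP anti-mouse (1:2500), with chemiluminescent detection.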

[7] = system: Human immunodeficiency virus 1; test: Antiviral activity against HIV1 3B persistently infected in HUT78 cells assessed as reduction of p24 production after 43 hrs by ELISA; assay type: functional, organism-based; settings: Human immunodeficiency virus 1, 3B, HuT78, 43 h
Summary of the method: (§3)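 Chronically HIV-1 IIIB-infected HuT-78 cells washed four times in PBS to remove free virions and seeded at 2 × 10^5 cells/well with 7 serial 5-fold compound dilutions for 43 h at 37°C. Supernatant p24 measured by ELISA. Cytotoxicity was run in parallel by MTT plus microscopy. SI = CC50/EC50. Mean ± SD, ≥2 experiments.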

[8] = Cytotoxicity against human HUT78 cells assessed as reduction in cell viability after 5 days by MTT assay; assay type: cell-based
[9] = system: Human immunodeficiency virus 1; test: Antiviral activity against NNRTI-resistant HIV1 RES056 harboring reverse transcriptase K103N/181C double mutant infected in human MT4 cells; assay type: functional, organism-based; settings: Human immunodeficiency virus 1, RES056, MT4
Summary of the method: (§4)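 MT-4 cells in RPMI 1640 with 10% heat-inactivated FCS were infected at the start of the experiment, with compound added across serial 5-fold dilutions in triplicate wells. Cells were seeded at 6 x 10^5 cells/ml. After 5 days, protection against virus-induced cytopathic effect was read by MTT reduction at OD540. […] Values are means ± SD of at least two experiments.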

[10] = system: Human immunodeficiency virus 1; test: Antiviral activity against NRTI/NNRTI-resistant HIV1 L6 harboring reverse transcriptase V75I/F77L/K103N/F116Y/Q151M/M184V mutant infected in human MT4 cells; assay type: functional, organism-based; settings: Human immunodeficiency virus 1, L6, MT4; summary of the method: as §4
[11] = Antiviral activity against nevirapine-resistant SIV mac251 infected in human MT4 cells; assay type: functional, cell-based; settings: Simian immunodeficiency virus; summary of the method: as §4
[12] = Selectivity index, ratio of CC50 for human HUT78 cells to EC50 for HIV1 3B; assay type: toxicity, cell-based; settings: read-out: Ratio CC50/EC50; summary of the method: as §3
[13] = system: Human immunodeficiency virus 1; test: Antiviral activity against ritonavir-resistant HIV1 3B/RIT infected in human MT4 cells; assay type: functional, organism-based; settings: Human immunodeficiency virus 1, 3B/RIT; summary of the method: as §4
[14] = system: Human immunodeficiency virus 1; test: Antiviral activity against ritonavir-resistant HIV1 B12 harboring […] L10I/I15V/I54V/L63P/V82A/I85V mutant infected in human MT4 cells; assay type: functional, organism-based; settings: Human immunodeficiency virus 1, B12, MT4; summary of the method: as §4

SMILES | EC50 [1] [µM] | EC50 [2] [µM] | CC50 at 120 h [3] [µM] | selectivity ratio [4] | selectivity ratio [5] | inhibition [6] | inhibition (HuT78) | EC50 [7] [µM] | CC50 at 120 h [8] [µM] | EC50 [9] [µM] | EC50 [10] [µM] | EC50 [11] [µM] | selectivity ratio [12] | EC50 [13] [µM] | EC50 [14] [µM]
O=C(O)[C@@H]1CCCN1C(=O)c1ccccc1[Se][Se]c1ccccc1C(=O)N1CCC[C@H]1C(=O)O | > 152 | > 152 | 152 | < 1 | < 1 | Active | Dose-dependent effect |  |  |  |  |  |  |  | 
CCOC(=O)CNC(=O)c1ccccc1[Se][Se]c1ccccc1C(=O)NCC(=O)OCC | 0.91 | 0.74 | 6.26 | 7 | 9 | Active |  |  |  |  |  |  |  |  | 
Cc1ccnc2c1NC(=O)c1cccnc1N2C1CC1 [NEVIRAPINE] | 0.28 | > 15 | > 15 | > 60 |  |  |  | 0.26 | > 14 | > 15 | > 15 | > 15 |  |  | 
NS(=O)(=O)c1ccc(NC(=O)c2ccccc2SSc2ccccc2C(=O)Nc2ccc(S(N)(=O)=O)cc2)cc1 | 3.04 | 0.56 | 10.5 | 6 | 30 |  |  | 2.66 | 18.4 |  |  |  | 6.9 |  | 
O=C(O)C[C@H](NC(=O)c1ccccc1[Se][Se]c1ccccc1C(=O)N[C@@H](CC(=O)O)C(=O)O)C(=O)O | > 151 | > 151 | 151 | < 1 | < 1 | Active | Dose-dependent effect |  |  |  |  |  |  |  | 
CC1CNC(=O)c2ccccc2SSc2ccccc2C(=O)N1 (stereo not drawn) |  |  |  |  |  |  | Dose-dependent effect | > 7.5 | > 7.5 |  |  |  | > 54 |  | 
NS(=O)(=O)c1ccc(NC(=O)c2cccnc2[Se][Se]c2ncccc2C(=O)Nc2ccc(S(N)(=O)=O)cc2)cc1 | 3.77 | ≥ 3.11 | 19.2 | 5 | ≤ 6 | Active | Dose-dependent effect |  |  |  |  |  |  |  | 
CC(C)c1nc(CN(C)C(=O)N[C@H](C(=O)N[C@@H](Cc2ccccc2)C[C@H](O)[C@H](Cc2ccccc2)NC(=O)OCc2cncs2)C(C)C)cs1 [RITONAVIR] | 0.09 | 0.14 |  |  |  | Active | Dose-dependent effect | 29 |  |  |  | 0.14 |  | 2.77 | 1.28
C[C@H](NC(=O)c1ccccc1[Se][Se]c1ccccc1C(=O)N[C@@H](C)C(=O)O)C(=O)O | 10.3 | 5.38 | 138 | 13 | 26 | Active | Dose-dependent effect |  |  |  |  |  |  |  | 
NS(=O)(=O)c1ccc(OC(=O)c2ccccc2[Se][Se]c2ccccc2C(=O)Oc2ccc(S(N)(=O)=O)cc2)cc1 | > 18.6 | > 18.6 | 18.6 | < 1 | < 1 | Active | Dose-dependent effect |  |  |  |  |  |  |  | 
COC(=O)C[C@H](NC(=O)c1ccccc1[Se][Se]c1ccccc1C(=O)N[C@@H](CC(=O)OC)C(=O)OC)C(=O)OC | ≥ 3.17 | ≥ 2.75 | 9.74 | ≤ 3 | ≤ 3 | Active |  |  |  |  |  |  |  |  | 
COC(=O)[C@H](C)NC(=O)c1ccccc1[Se][Se]c1ccccc1C(=O)N[C@@H](C)C(=O)OC | 3.17 | 1.94 | 15.8 | 5 | 8 | Active |  |  |  |  |  |  |  |  | 
COC(=O)[C@@H]1CCCN1C(=O)c1ccccc1[Se][Se]c1ccccc1C(=O)N1CCC[C@H]1C(=O)OC | ≥ 4.32 | 4.56 | 10.1 | ≤ 2 | 2 | Active |  |  |  |  |  |  |  |  | 
NS(=O)(=O)c1ccc(NC(=O)c2ccccc2[Se][Se]c2ccccc2C(=O)Nc2ccc(S(N)(=O)=O)cc2)cc1 | 2.82 | 3.03 | 17.4 | 6 | 6 | Active | Dose-dependent effect | 8.25 | > 35 |  |  |  | > 4 |  | 
CCOC(=O)CC[C@H](NC(=O)c1ccccc1[Se][Se]c1ccccc1C(=O)N[C@@H](CCC(=O)OCC)C(=O)OCC)C(=O)OCC | ≥ 0.67 | ≥ 0.72 | 2.8 | ≤ 4 | ≤ 4 | Active |  |  |  |  |  |  |  |  | 
CC[C@H](C)[C@H](NC(=O)c1ccccc1[Se][Se]c1ccccc1C(=O)N[C@H](C(=O)OC)[C@@H](C)CC)C(=O)OC | 0.84 | ≥ 1.25 | 2.99 | 4 | ≤ 2 | Active |  |  |  |  |  |  |  |  | 
CC(C)[C@H](NC(=O)c1ccccc1[Se][Se]c1ccccc1C(=O)N[C@H](C(=O)O)C(C)C)C(=O)O | 13.9 | 14.3 | 136 | 10 | 9 | Active | Dose-dependent effect |  |  |  |  |  |  |  | 
O=C(O)CNC(=O)c1ccccc1SSc1ccccc1C(=O)NCC(=O)O | > 58.1 | > 58.1 | 58.1 | < 1 | < 1 | Active |  |  |  |  |  |  |  |  | 
